Results: ChEMBL document CHEMBL4138273, “Cysteine-Derived Pleurotin Congeners from the Nematode-Trapping Basidiomycete Hohenbuehelia grisea” (J Nat Prod, 2018)
Converted amounts (≈) assume the structure as drawn. The source made the active and inactive calls. The calls are words filed in the database; no cut-off is given here.

Assays:
[1] = test system: Bacillus subtilis; assay: Antimicrobial activity against Bacillus subtilis DSM10 after 16 to 48 hrs by serial dilution method; type: functional
Procedure, shortened: (§1)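 Inoculum was adjusted to 6.7 × 10^5 cells/mL. Top concentration was 67 μg/mL (20 μL of 1 mg/mL stock) or 100 μg/mL (20 μL of 1.5 mg/mL stock). Ethanol (20 μL) served as negative control.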

[2] = test system: Staphylococcus aureus; assay: Antimicrobial activity against Staphylococcus aureus DSM 346 after 16 to 48 hrs by serial dilution method; type: functional; procedure, shortened: as §1
[3] = test system: Micrococcus luteus; assay: Antimicrobial activity against Micrococcus luteus DSM 1790 after 16 to 48 hrs by serial dilution method; type: functional; procedure, shortened: as §1
[4] = test system: Rhodotorula glutinis; assay: Antimicrobial activity against Rhodotorula glutinis DSM 10134 after 16 to 48 hrs by serial dilution method; type: functional
Procedure, shortened: (§2)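 Yeasts and filamentous fungi were tested by serial dilution in 96-well plates in YMG medium. Inoculum was adjusted to 6.7 × 10^5 cells/mL. Highest tested level was 67 μg/mL (from 20 μL of 1 mg/mL stock) or 100 μg/mL (from 20 μL of 1.5 mg/mL stock). Ethanol (20 μL) was the negative control.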

[5] = test system: Schizosaccharomyces pombe; assay: Antimicrobial activity against Schizosaccharomyces pombe DSM 70572 after 16 to 48 hrs by serial dilution method; type: functional, organism-based; procedure, shortened: as §2
[6] = test system: Candida albicans; assay: Antimicrobial activity against Candida albicans DSM 1665 after 16 to 48 hrs by serial dilution method; type: functional; procedure, shortened: as §2
[7] = test system: Wickerhamomyces anomalus; assay: Antimicrobial activity against Pichia anomala DSM 6766 after 16 to 48 hrs by serial dilution method; type: functional; procedure, shortened: as §2
[8] = test system: Yamadazyma tenuis; assay: Antimicrobial activity against Candida tenuis MUCL 29892 after 16 to 48 hrs by serial dilution method; type: functional; procedure, shortened: as §2
[9] = test system: Mucor plumbeus; assay: Antimicrobial activity against Mucor plumbeus MUCL 49355 after 16 to 48 hrs by serial dilution method; type: functional; procedure, shortened: as §2
[10] = test system: KB 3-1; assay: Cytotoxicity against human KB3-1 cells after 5 days by MTT assay; type: functional, cell-based; details: KB 3-1, 120 h
Procedure, shortened: (§3)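 Mouse fibroblast L929 and HeLa-derived KB3.1 cells were seeded at 6 × 10^3 cells/well in 96-well plates. Cells were exposed to compounds for 5 days, and IC50 was determined.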

[11] = test system: L929; assay: Cytotoxicity against mouse L929 cells after 5 days by MTT assay; type: functional, cell-based; details: L929, 120 h; procedure, shortened: as §3
[12] = test system: Mucor hiemalis; assay: Antimicrobial activity against Mucor hiemalis DSM 2656 after 16 to 48 hrs by serial dilution method; type: functional; procedure, shortened: as §2
[13] = test system: Mycolicibacterium smegmatis; assay: Antimicrobial activity against Mycobacterium smegmatis DSM 44200 after 16 to 48 hrs by serial dilution method; type: functional; procedure, shortened: as §1
[14] = test system: Escherichia coli; assay: microbe, parasite or virus in culture; details: DSM 498

Compound | MIC [1] [µg/mL] | MIC [2] [µg/mL] | MIC [4] [µg/mL] | Activity [5] | Activity [6] | MIC ([7]; Hansenula anomala) [µg/mL] | MIC [8] [µg/mL] | MIC [9] [µg/mL] | MIC [12] [µg/mL] | Activity [13] | Activity [3] | Activity [9] | Activity [2] | Activity [12] | Activity [1] | further results
CC1(C)S[C@@H]2[C@H](NC(=O)Cc3ccccc3)C(=O)N2[C@H]1C(=O)O [PENICILLIN G] | 6.3 (≈ 18.8 µM) |  |  |  |  |  |  |  |  |  |  |  |  |  |  | 
CN(C)[C@@H]1C(O)=C(C(N)=O)C(=O)[C@@]2(O)C(O)=C3C(=O)c4c(O)cccc4[C@@](C)(O)[C@H]3[C@H](O)[C@@H]12 [OXYTETRACYCLINE] |  | 6.7 (≈ 14.6 µM) |  |  |  |  |  |  |  |  |  |  |  |  |  | MIC [3]: 0.4 µg/mL (≈ 0.869 µM)
C[C@@H]1CO[C@@H]2C3=C(C(=O)C=CC3=O)[C@H]3OC(=O)[C@@H]4CC[C@H]5[C@@H]1CC[C@@]25[C@@H]34 (racemic) | 100 (≈ 282 µM) | 66.7 (≈ 188 µM) | 33.3 (≈ 94 µM) | inactive | inactive | 66.7 (≈ 188 µM) | 100 (≈ 282 µM) | 100 (≈ 282 µM) | 16.7 (≈ 47.1 µM) | inactive | inactive |  |  |  |  | IC50 [10]: 2.8 µg/mL (≈ 7.9 µM); IC50 [11]: 2.2 µg/mL (≈ 6.21 µM)
C[C@@H]1CO[C@@H]2C3=C(CC4[C@H](C(=O)O)CCC5[C@@H]1CC[C@]452)C(=O)C(SC[C@H](O)C(=O)O)=CC3=O (stereo partly specified) |  |  |  | inactive | inactive |  |  |  |  | inactive | inactive | inactive | inactive | inactive | inactive | Activity [4]: inactive; Activity [7]: inactive; Activity [8]: inactive
CC(=O)N[C@@H](CSC1=CC(=O)C2=C(CC3[C@H](C(=O)O)CCC4[C@@H]5CC[C@]34[C@@H]2OC[C@H]5C)C1=O)C(=O)O (stereo partly specified) |  |  | 33.3 (≈ 64.3 µM) | inactive | inactive | 66.7 (≈ 129 µM) | 100 (≈ 193 µM) |  |  | inactive | inactive | inactive | inactive | inactive | inactive | 
NC[C@H]1O[C@H](O[C@H]2[C@H](O)[C@@H](O[C@H]3O[C@H](CO)[C@@H](O)[C@H](N)[C@H]3O)[C@H](N)C[C@@H]2N)[C@H](O)[C@@H](O)[C@@H]1O [KANAMYCIN] |  |  |  |  |  |  |  |  |  |  |  |  |  |  |  | MIC [13]: 0.4 µg/mL (≈ 0.826 µM)
NYSTATIN |  |  | 16.7 |  |  |  | 12.5 | 12.5 | 16.7 |  |  |  |  |  |  | MIC [5]: 16.7 µg/mL; MIC [6]: 16.7 µg/mL; MIC [7]: 16.7 µg/mL
O=C(O)c1cn(C2CC2)c2cc(N3CCNCC3)c(F)cc2c1=O [CIPROFLOXACIN] |  |  |  |  |  |  |  |  |  |  |  |  |  |  |  | MIC [14]: 3.1 µg/mL (≈ 9.36 µM)
C[C@@H]1CO[C@@H]2c3c(O)cc4scnc4c3C[C@H]3[C@H](C(=O)O)CC[C@H]4[C@@H]1CC[C@@]243 |  |  | 33.3 (≈ 83.4 µM) | inactive | inactive | 66.7 (≈ 167 µM) | 100 (≈ 250 µM) |  |  | inactive | inactive | inactive | inactive | inactive | inactive | 
C[C@@H]1CO[C@@H]2C3=C(CC4[C@H](C(=O)O)CCC5[C@@H]1CC[C@]452)C(=O)C=CC3=O (stereo partly specified) | 50 (≈ 140 µM) | 33.3 (≈ 93.4 µM) | 16.7 (≈ 46.9 µM) | inactive |  | 66.7 (≈ 187 µM) | 25 (≈ 70.1 µM) | 100 (≈ 281 µM) | 8.3 (≈ 23.3 µM) | inactive |  |  |  |  |  | MIC [6]: 33.3 µg/mL (≈ 93.4 µM); IC50 [10]: 8.5 µg/mL (≈ 23.8 µM); IC50 [11]: 7.5 µg/mL (≈ 21 µM); MIC [3]: 66.7 µg/mL (≈ 187 µM)
